In ChEMBL document CHEMBL4699587, “Pyridine-4(1H)-one Alkaloids from Waltheria indica as Antitrypanosomatid Agents” (J Nat Prod, 2020):

How the values were obtained:
Trypanosoma cruzi = assay: Growth inhibition of amastigote form of Trypanosoma cruzi Tulahuen C2C4 expressing LacZ infected in rat L6 cells assessed as reduction in parasitic growth incubated for 96 hra by CPRG/Nonidet reagent based inverted microscopic analysis; assay type: functional, organism-based
Procedure, shortened: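 Intracellular amastigotes of T. cruzi Tulahuen C4 strain were tested in vitro for growth inhibition. IC50 values are in µM, given as the mean of two independent assays or the mean of three independent assays ± SD.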

L6 = assay: Cytotoxicity against rat L6 cells assessed as reduction in cell viability after 70 hrs by resazurin dye based inverted microscopic analysis; conditions: L6, 70 h
[1] = Selectivity index, ratio of IC50 for cytotoxicity against rat L6 cells to IC50 for growth inhibition of amastigote form of Trypanosoma cruzi Tulahuen C2C4 expressing LacZ infected in rat L6 cells; assay type: toxicity, cell-based; conditions: read-out: Ratio IC50
Procedure, shortened: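 Selectivity index is calculated as the IC50 for cytotoxicity in uninfected rat skeletal L6 host cells divided by the IC50 against T. cruzi (Tulahuen C4) amastigotes. Both IC50 values are in µM.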

| Structure (SMILES) | IC50 (Trypanosoma cruzi) | IC50 (L6) | selectivity ratio [1] |
| --- | --- | --- | --- |
| COc1c(C)[nH]c2c(c1=O)[C@@H](CCCCCc1ccccc1)CCC2=O | 0.5 µM | 12 µM | 24.5 |
| COc1c(CO)n(OC)c2c(c1=O)[C@H](CCCCCc1ccccc1)CCC2 | 3.9 µM | > 26 µM | > 6 |
| CCCCCCCCCCCCc1cc(=O)c(OC)c(C)[nH]1 | 5 µM | > 32 µM | > 6 |
| COc1c(CO)[nH]c2c(c1=O)[C@H](CCCCCc1ccccc1)CCC2 | 7 µM | > 28 µM | > 4 |
| COc1c(C)[nH]c2c(OC)ccc(CCCCCc3ccccc3)c2c1=O | 2.1 µM | > 26 µM | > 12.5 |
| COc1ccccc1[C@@]12CC[C@@H](OC1)c1c2ccc2[nH]c(C)c(OC)c(=O)c12 | 19 µM | > 26 µM | > 1 |
| CCCCCCCC[C@H]1CC[C@@H](O)c2[nH]c(C)c(OC)c(=O)c21 | 6.5 µM | 26.2 µM | 4 |
| COc1c(C)[nH]c2c(c1=O)[C@@H](CCCCCc1ccccc1)CC[C@H]2O | 0.8 µM | > 28 µM | > 33 |

Now from value to compound, other results behind:

| IC50 (Trypanosoma cruzi) | Structure (SMILES) | IC50 (L6) | selectivity ratio [1] |
| --- | --- | --- | --- |
| > 20 µM | COc1c(C)[nH]c2ccc3c(c2c1=O)[C@@H]1CC[C@H](O)[C@@]3(c2ccccc2)O1 | > 22 µM | > 1 |
| 1.3 µM | COc1c(C)[nH]c2c(c1=O)[C@@H](CCCCCc1ccccc1)CCC2 | 6.5 µM | 5 |
| 2.9 µM | O=C(Cn1ccnc1[N+](=O)[O-])NCc1ccccc1 [BENZNIDAZOLE] | > 345 µM | > 119 |
| 0.1 µM | COc1c(C)[nH]c2c(c1=O)[C@@H](CCCCCc1ccccc1)CC[C@H]2OC | 1.8 µM | 13.8 |
| 7.5 µM | COc1c(C)n(OC)c2c(c1=O)[C@@H](CCCC[C@H](O)c1ccccc1)CCC2 | > 26 µM | > 3.5 |
| 14.7 µM | COc1ccc(OC)c([C@@]2(O)c3ccc4[nH]c(C)c(OC)c(=O)c4c3[C@@H]3CC[C@H]2O3)c1 | > 25 µM | > 1 |
| 12.9 µM | COc1cc(CCCCCc2ccccc2)c2c(=O)c(OC)c(C)[nH]c2c1OC | > 23 µM | > 1.5 |
| 10 µM | CCCCCCCCc1cccc2[nH]c(C)c(OC)c(=O)c12 | 15 µM | 1.5 |
| 14.7 µM | COc1c(CO)[nH]c2ccc3c(c2c1=O)[C@@H]1CCC[C@@]3(c2ccccc2)O1 | > 22 µM | > 1.5 |
| 18.7 µM | COc1ccccc1[C@]12CC[C@H](O[C@@H]1OC)c1c2ccc2[nH]c(C)c(OC)c(=O)c12 | > 24 µM | > 1 |
| 13.1 µM | COc1cc(OC)cc(C2=CCCCc3c2ccc2[nH]c(C)c(OC)c(=O)c32)c1 | > 25 µM | > 1.5 |
| 2.1 µM | COc1c(C)[nH]c(CCCCCCCCCc2ccccc2)cc1=O | > 29 µM | > 13 |
